Among the data in ChEMBL document CHEMBL4177526, “Discovery and structure activity relationship of the first potent cryptosporidium FIKK kinase inhibitor” (Bioorg Med Chem, 2017) are Activity, inhibition and EC50 values, retold here.

For assay [1], the target named is Serine/threonine-protein kinase MARK2 (Homo sapiens) (UniProt Q7KZI7). Kind of assay: Inhibition of human MARK2 (2 to 691 residues) assessed as residual activity at 500 nM in presence of 33P-ATP by filter binding assay relative to control.
The target of assay [2] is Ribosomal protein S6 kinase alpha-1 (Homo sapiens) (UniProt Q15418). Briefly: Inhibition of human RSK1 (1 to 735 residues) assessed as residual activity at 500 nM in presence of 33P-ATP by filter binding assay relative to control.
The target of assay [3] is Protein kinase C zeta type (Homo sapiens) (UniProt Q05513). Kind of assay: Inhibition of human PKCzeta (2 to 592 residues) assessed as residual activity at 500 nM in presence of 33P-ATP by filter binding assay relative to control.
The target of assay [4] is Serine/threonine-protein kinase N2 (Homo sapiens) (UniProt Q16513). Kind of assay: Inhibition of human PRK2 (501 to 984 residues) assessed as residual activity at 500 nM in presence of 33P-ATP by filter binding assay relative to control.
The target of assay [5] is Casein kinase II subunit alpha (Homo sapiens) (UniProt P68400). Briefly: Inhibition of human CK2alpha (2 to 391 residues) assessed as residual activity at 500 nM in presence of 33P-ATP by filter binding assay relative to control.
Assay [6] has as its target Serine/threonine-protein kinase Pink1, mitochondrial (Tribolium castaneum) (UniProt D6WMX4). Kind of assay: Inhibition of Tribolium castaneum PINK1 (1 to 570 residues) assessed as residual activity at 500 nM in presence of 33P-ATP by scintillation counting method relative to control.
The target in assay [7] is Serine/threonine-protein kinase PAK 6 (Homo sapiens) (UniProt Q9NQU5). Briefly: Inhibition of human PAK6 (2 to 681 residues) assessed as residual activity at 500 nM in presence of 33P-ATP by scintillation counting method relative to control.
Assay [8] addresses Serine/threonine-protein kinase ULK2 (Homo sapiens) (UniProt Q8IYT8). Briefly: Inhibition of human ULK2 (1 to 1036 residues) assessed as residual activity at 500 nM in presence of 33P-ATP by filter binding assay relative to control.
For assay [9], the system named is RAC-alpha serine/threonine-protein kinase (Homo sapiens), P31749 [S473D]. Kind of assay: Inhibition of human PKBalpha S473D mutant (118 to 480 residues) assessed as residual activity at 500 nM in presence of 33P-ATP by filter binding assay relative to control.
Assay [10] deals with Glycogen synthase kinase-3 beta (Homo sapiens) (UniProt P49841). Kind of assay: Inhibition of human GSK3beta (2 to 420 residues) assessed as residual activity at 500 nM in presence of 33P-ATP by filter binding assay relative to control.
For assay [11], the target named is Eukaryotic translation initiation factor 2-alpha kinase 3 (Homo sapiens) (UniProt Q9NZJ5). Briefly: Inhibition of human EIF2AK3 (536 to 1116 residues) assessed as residual activity at 500 nM in presence of 33P-ATP by filter binding assay relative to control.
For assay [12], the target named is Dual specificity tyrosine-phosphorylation-regulated kinase 3 (Homo sapiens) (UniProt O43781). Kind of assay: Inhibition of human DYRK3 (1 to 588 residues) assessed as residual activity at 500 nM in presence of 33P-ATP by filter binding assay relative to control.
The target of assay [13] is Serine/threonine-protein kinase Nek6 (Homo sapiens) (UniProt Q9HC98). Kind of assay: Inhibition of human NEK6 (8 to 313 residues) assessed as residual activity at 500 nM in presence of 33P-ATP by filter binding assay relative to control.
For assay [14], the target named is Myosin light chain kinase, smooth muscle (Homo sapiens) (UniProt Q15746). Briefly: Inhibition of human smMLCK (475 to 838 residues) assessed as residual activity at 500 nM in presence of 33P-ATP by filter binding assay relative to control.
The target in assay [15] is MAP kinase-interacting serine/threonine-protein kinase 1 (Homo sapiens) (UniProt Q9BUB5). Briefly: Inhibition of human MNK1 (2 to 424 residues) assessed as residual activity at 500 nM in presence of 33P-ATP by filter binding assay relative to control.
The target in assay [16] is Serine/threonine-protein kinase 16 (Homo sapiens) (UniProt O75716). Briefly: Inhibition of human MPSK1 (1 to 305 residues) assessed as residual activity at 500 nM in presence of 33P-ATP by filter binding assay relative to control.
The target of assay [17] is Serine/threonine-protein kinase pim-1 (Homo sapiens) (UniProt P11309). Briefly: Inhibition of human PIM1 (2 to 313 residues) assessed as residual activity at 500 nM in presence of 33P-ATP by filter binding assay relative to control.
The target of assay [18] is Death-associated protein kinase 1 (Homo sapiens) (UniProt P53355). Briefly: Inhibition of human DAPK1 (1 to 363 residues) assessed as residual activity at 500 nM in presence of 33P-ATP by filter binding assay relative to control.
Assay [19] addresses Mitogen-activated protein kinase 10 (Homo sapiens) (UniProt P53779). Briefly: Inhibition of human JNK3 (40 to 422 residues) assessed as residual activity at 500 nM in presence of 33P-ATP by filter binding assay relative to control.
For assay [20], the target named is Ephrin type-B receptor 3 (Homo sapiens) (UniProt P54753). Briefly: Inhibition of human EPHB3 (565 to 984 residues) assessed as residual activity at 500 nM in presence of 33P-ATP by filter binding assay relative to control.
The target of assay [21] is Mitogen-activated protein kinase 9 (Homo sapiens) (UniProt P45984). Briefly: Inhibition of human JNK2 (1 to 424 residues) assessed as residual activity at 500 nM in presence of 33P-ATP by filter binding assay relative to control.
Assay [22] addresses Mitogen-activated protein kinase 14 (Homo sapiens) (UniProt Q16539). Kind of assay: Inhibition of human p38alpha (1 to 360 residues) at 500 nM in presence of 33P-ATP by filter binding assay relative to control.
The next assay has as its system Cryptosporidium parvum. Briefly: Antiparasitic activity against Cryptosporidium parvum Iowa oocysts infected in human HCT8 cells pretreated prior to infection measured after 48 hrs by fluorescein labeled Vicia villosa lectin/Hoechst 33258 staining based epifluorescence microscopic analysis. It counts as functional, organism-based. The following applies: Cryptosporidium parvum, Iowa, HCT-8; read-out: EC50. An outline of the steps: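 HCT-8 cells grown in RPMI-1640 with 10% heat-inactivated FBS and penicillin. Three-fold compound dilutions in culture medium were added to confluent cells before about 5500 excysted C. parvum Iowa oocysts per well. After 48 h, cells were fixed with 4% paraformaldehyde and permeabilized. Vacuoles were stained with fluorescein-Vicia villosa lectin (1.33 µg/mL, 1 h, 37 °C) and nuclei with Hoechst 33258, then imaged by epifluorescence microscopy.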

The subject of assay [23] is TGF-beta receptor type-1 (Homo sapiens), P36897 [T204D]. Kind of assay: Inhibition of human TGFbetaR1 T204D mutant (200 to 501 residues) at 500 nM in presence of 33P-ATP by filter binding assay relative to control.

Broadly, the inhibition is how much of the control response was suppressed. Broadly, the EC50 is the concentration that produces a half-maximal response. On to `Cc1cccc(-c2nc(N)sc2-c2ccc3ncccc3n2)c1`, for which the Activity in assay [1] is 134%; in assay [2] it was 128%; in [3], 123%; in assay [4], 121%; in [5], 119%; in assay [6] it was 119%. For the same compound, the Activity in assay [7] was found to be 119%; in assay [8], 118%; in [9], 115%; in assay [10] it was 112%; in [11], 112%; in assay [12] it was 109%. Further, the Activity in assay [13] worked out at 108%; in [14], 104%; in assay [15], 99%; in [16], 99%; in assay [17], 97%; in [18] it was 96%. In addition, the Activity came to 90% in [19], 89% in [20] and 79% in assay [21]. In addition, the results for the inhibition in assay [22] and in assay [23] were 91% and 86%, respectively. Moreover, the EC50 with Cryptosporidium parvum turned out to be 2.6 µM.
